Only some compounds are listed: those with a hit (about 1.3% of all), similar ones and a draw of the others.
NSD2 inh: blocks human histone methyltransferase NSD2. NSD2 peptide methylation, AlphaScreen, 120 min. inhibition, % at 12.5 µM. 310,000 compounds, 0.54% hits; in the data active means inhibition above about 50%
CASP6 VEID inh: inhibitors of human caspase-6 | purified caspase-6, Z-VEID-R110 cleavage fluorescence | inhibition, % at 12.5 µM | P55212 | 350,000 compounds, 0.53% hits;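 active means mean inhibition across replicates at least about 35%, with every replicate also reaching that limit, limit read from the data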;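 further: 0% = median of neutral control wells and 100% = no fluorescence left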
LEDGF integ inh: blocks HIV-1 LEDGF/p75-dependent DNA integration | TR-FRET IN-LEDGF/p75 DNA integration, Eu/Cy5 | inhibition, % at 3.7 µM | 370,000 compounds, 0.64% hits;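 active means inhibition above the screen-wide mean plus 3 SD, cut at about 13% in these data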;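 further: signal is the Cy5 over europium emission ratio at 671 and 618 nm; 0% = plate median of compound wells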
TDP2 absorb: blocks human TDP2 phosphodiesterase activity; recombinant TDP2, T5PNP hydrolysis, p-nitrophenol absorbance 415 nm; 370,000 compounds, 0.34% hits; AID 720702; inhibition, % at 12.8 µM; O95551;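 active means inhibition above the mean of all tested compounds plus 3 SD, set per campaign, cut at about 25% in these data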;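 further: 0% = DMSO with enzyme and 100% = buffer with substrate but no TDP2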
Target sequence (O95551 whole entry, looked up): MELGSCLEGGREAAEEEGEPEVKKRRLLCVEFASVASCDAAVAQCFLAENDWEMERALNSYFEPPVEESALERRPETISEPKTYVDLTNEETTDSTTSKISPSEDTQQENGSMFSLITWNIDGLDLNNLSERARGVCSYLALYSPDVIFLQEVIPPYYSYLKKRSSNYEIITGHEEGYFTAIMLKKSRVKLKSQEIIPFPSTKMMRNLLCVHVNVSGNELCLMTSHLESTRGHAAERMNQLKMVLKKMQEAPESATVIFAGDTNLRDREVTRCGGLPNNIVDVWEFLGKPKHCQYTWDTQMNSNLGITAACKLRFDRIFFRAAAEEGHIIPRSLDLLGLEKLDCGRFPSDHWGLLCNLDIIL
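System – recombinant human TDP2 · Quantity – TDP2 enzyme at 120 nM final · Doses – single concentration, 12.8 µM nominal, with 1% DMSO · Incubation – 2 h at 37 °C · Measured by – epi absorbance of p-nitrophenol freed from T5PNP by hydrolysis · Read-out – % inhibition relative to enzyme-containing and enzyme-free wells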
UCH37 inh: blocks the human deubiquitinase UCH37; Q9Y5K5; purified proteasome/UCH37, Ub-AMC cleavage fluorescence; inhibition, % (concentration not given with the values); 330,000 compounds, 0.33% hits; AID 588478;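 active means mean inhibition over replicate wells above about 20%, limit read from the data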;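 further: 0% = compound-free wells with enzyme and 100% = wells lacking proteasome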
Target sequence (Q9Y5K5 whole entry, looked up): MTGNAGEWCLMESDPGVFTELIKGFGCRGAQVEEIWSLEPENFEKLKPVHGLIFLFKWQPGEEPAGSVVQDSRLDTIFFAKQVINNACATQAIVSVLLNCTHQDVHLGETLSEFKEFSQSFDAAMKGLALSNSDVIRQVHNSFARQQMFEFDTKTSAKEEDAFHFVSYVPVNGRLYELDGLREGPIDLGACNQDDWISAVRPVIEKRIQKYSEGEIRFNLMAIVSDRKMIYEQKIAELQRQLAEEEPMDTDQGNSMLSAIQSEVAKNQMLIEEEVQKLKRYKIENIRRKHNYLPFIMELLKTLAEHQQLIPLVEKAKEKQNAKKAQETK
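System: Proteasome-associated human UCH37 deubiquitinase; Input: 0.15 nM proteasome in added enzyme buffer; Also added: Ub-AMC substrate from 1 µM stock; Incubation: 30 min compound-proteasome preincubation then 25 min substrate reaction, room temperature; Detection: fluorescence, ex 355 nm, em 460 nm; Read-out: % inhibition of Ub-AMC cleavage fluorescence; Benchmarks: no-proteasome and no-compound wells.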
IN multimer act: activates HIV-1 integrase multimerization in LEDGF counter-screen. shares compounds with LEDGF integ inh. 2,000 compounds, 17% hits. AID 1053131. TR-FRET HIV-1 integrase multimerization, biochemical. activation, % at 7.7 µM; in the data active means activation above about 8.9%
TRFRET interf: TR-FRET optical interference, LEDGF/p75 integration counter-screen; TR-FRET optical interference counterscreen, HIV-1 IN multimerization; inhibition, % at 7.7 µM; shares compounds with LEDGF integ inh; 2,000 tested, under 10 active;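 active means inhibition above the mean over all tested compounds plus 3 SD, which no compound reached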;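 further: 0% = integrase with antibodies and DMSO and 100% = antibodies without integrase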
IN-LEDGF confirm: LEDGF/p75-dependent HIV-1 integration inhibition, confirmation. shares compounds with LEDGF integ inh. TR-FRET LEDGF/p75-dependent HIV-1 integration, biochemical. inhibition, % at 3.7 µM. 2,000 compounds, 36% hits. AID 1053136; in the data active means inhibition above about 14%
* = called active by the depositor; / = not tested or not shown.

SMILES	NSD2 inh	CASP6 VEID inh	LEDGF integ inh	TDP2 absorb	UCH37 inh	IN multimer act	TRFRET interf	IN-LEDGF confirm
CS(=O)(=O)N(CC(=O)N1CCN(c2cccc(Cl)c2)CC1)c1cccc(F)c1	-3.2	/	23.6*	4.8	2.6	0.3	-1.3	-6.2
O=C(O)c1cccc(-n2cccc2/C=C/[N+](=O)[O-])c1	/	65.2*	36.2*	12.5	2.7	13.9*	-70.1	40.4*
CCOC(=O)N1CCN(C2=C(NS(=O)(=O)c3ccc(Br)cc3)C(=O)c3ccccc3C2=O)CC1	27.4	4.5	5.5	15.0	/	/	/	/
c1coc(-c2ccc3nncn3c2)c1	/	-1.3	57.0*	12.6	/	23.0*	-116.1	72.6*
CC1=CC(=O)C(C(C)C)=CC1=NOC(=O)c1cccc2nc(C)oc12	/	/	/	/	3.0	/	/	/
CCCc1ccc(-c2cc(C(=O)NN=Cc3ccc([N+](=O)[O-])o3)c3ccccc3n2)cc1	/	/	/	/	3.3	/	/	/
COc1ccccc1N1CCN(Cc2nc(N)nc(Nc3ccc(C)c(Cl)c3)n2)CC1	0.5	/	13.5*	-11.2	3.1	1.8	-9.2	4.9
CCc1ccccc1NC(=O)CCS(=O)(=O)c1ccc(OC)cc1	-1.7	/	15.7*	2.3	3.8	3.2	-11.4	-1.2
COC(=O)/C(=C/Nc1ccc(O)cc1)[N+](=O)[O-]	/	/	24.8*	7.5	6.8	4.6	-16.4	-1.2
O=C(CSc1nc2ccccc2o1)NC(=O)NCc1ccccc1	-0.1	/	29.4*	0.9	-0.9	0.8	-3.9	-0.3
CCN(CC)CCCN(Cc1cc2cc3c(cc2[nH]c1=O)OCO3)C(=S)NCCOC	26.7	13.7	0.4	-1.9	-54.2	/	/	/
COc1ccc2nc(N3C(=O)C(O)=C(C(=O)c4ccco4)C3c3ccc(C)o3)sc2c1 (configuration not stated)	1.5	33.4	13.8*	-9.4	8.4	2.3	-11.6	8.5
Cc1c(C(=O)N2CCN(c3ccccc3)CC2)sc2ncnc(N3CCN(c4ccccn4)CC3)c12	3.7	7.6	-1.9	-2.2	/	/	/	/
COc1cc(C=NNC(=O)C2COc3ccccc3O2)ccc1O (configuration not stated)	/	/	/	/	-3.5	/	/	/
O=c1oc(/C=C/c2ccco2)nc2sc3c(c12)CCC3	2.8	/	24.6*	-0.4	/	1.2	-4.3	2.5
COc1cccc(NC(=O)CN(C)C(=O)Cc2ccc3c(c2)CCC3)c1	-0.6	-1.7	-0.9	1.4	-3.8	/	/	/
COc1cc(/C=C2/C(=O)NN(c3ccc(F)cc3)C2=O)cc(Cl)c1O	25.8	13.9	-1.9	10.3	13.0	/	/	/
O=C1CCC(=O)c2ccc3c4c(ccc1c24)CC3	2.2	92.3*	44.4*	12.7	-190.1	-0.7	3.6	-0.7
O=C(/C=C/c1ccco1)NC(=S)Nc1cccc(C(=O)O)c1	39.7	36.3*	43.9*	19.3	7.3	8.6	-43.0	15.6*
COc1ccccc1CON=Cc1cccn1-c1nccc(N(C)C)c1C#N	/	/	/	/	2.7	/	/	/
CC(=NNC(=S)NCc1ccccc1)c1ccccc1F	/	/	/	/	0.6	/	/	/
CC(NC(=O)CSc1nnc(COc2ccccc2)o1)c1ccccc1 (configuration not stated)	-3.4	0.1	-4.7	4.2	0.0	/	/	/
O=C1CC(Nc2ccc(N3CCOCC3)cc2)C(=O)N1c1ccccc1F (configuration not stated)	/	25.3	15.3*	10.1	7.5	1.5	-7.4	-0.1
CCOC(=O)/C=C/C(=O)Nc1ccccc1-c1ccccc1NC(=O)/C=C/C(=O)OCC	-1.9	5.3	55.8*	12.2	1.5	0.3	-1.2	-9.1
C=C1CC2C(=O)N(Cc3cc(OC)ccc3OC)C(C(=O)OCC)(C(=O)OCC)C1N2C(=O)OC(C)(C)C (configuration not stated)	/	-0.5	50.1*	2.4	0.6	2.1	-8.8	-8.6
SMILES	NSD2 inh	CASP6 VEID inh	LEDGF integ inh	TDP2 absorb	UCH37 inh	IN multimer act	TRFRET interf	IN-LEDGF confirm
CC(=NNC(=O)Cc1cccs1)c1ccco1	/	/	/	/	6.6	/	/	/
CCOc1ccccc1C=NNc1nc2c(N)ncnc2n1[C@H]1O[C@@H](CO)[C@H](O)[C@@H]1O	/	/	/	/	4.0	/	/	/
COc1ccc(-c2cc3ncc(C(C)=O)c(C)n3n2)cc1	-1.2	-0.9	24.9*	1.5	-128.2	0.0	-0.2	-0.6
O=C1C(NS(=O)(=O)c2cccs2)=C(N2CCOCC2)C(=O)c2ccccc21	33.5	7.1	1.4	11.7	8.7	/	/	/
COc1cc(NC(=O)c2cccnc2)ccc1-c1cc2ccccc2oc1=O	-1.5	0.6	6.8	-3.7	-26.7	/	/	/
CCN(CC)c1ccc(C=NNC(=O)c2c(Cl)cnn2C)c(O)c1	/	/	/	/	-14.5	/	/	/
Cc1nc(C(=O)NCCCO)cc2c1[nH]c1ccccc12	1.8	2.1	26.9*	16.1	-87.5	-1.6	5.7	-1.2
COc1ccc(C(=O)ON=Cc2ccc(S(=O)c3ccc(Cl)cc3)nc2)cc1 (configuration not stated)	/	/	/	/	3.1	/	/	/
CCc1nc2ccc(C(=O)NCc3cccs3)cn2c1N(CCC(C)C)CCN(C)C	0.5	-3.4	13.9*	-0.7	/	0.1	-0.4	5.8
NC1=NC(=O)/C(=C\c2ccco2)S1	29.6	62.9*	61.5*	10.5	9.1	29.6*	-105.5	50.2*
CCn1c(=O)[nH]c2cc(Cl)c(Cl)cc21	/	4.6	16.4*	5.9	3.2	-2.5	12.9	-1.0
CC1=NOC2(C1)N(C)c1ccccc1C2(C)C (configuration not stated)	-3.5	/	-1.6	12.2	2.1	/	/	/
O=C(c1ccccc1)c1nn(-c2ccc(Cl)cc2)c(=O)cc1C(F)(F)F	1.3	/	22.6*	3.2	-6.9	0.2	-1.0	18.7*
CC(=O)N(c1ccccc1C)C1CCCC1	-0.5	-0.4	-2.0	0.2	0.9	/	/	/
COc1cc(/C=N/n2nnnc2N)ccc1OCc1c(C)no[n+]1[O-]	18.3	/	1.3	0.0	/	/	/	/
O=C(O)/C=C/C(=O)N1Cc2cc3ccccc3nc2C1	-0.3	54.4*	18.8*	-4.9	-1.2	0.2	-0.8	3.1
CNC(=O)CSc1nc2ccccc2c(=O)n1-c1cc(OC)ccc1OC	1.0	2.4	17.5*	-4.7	-2.0	-2.4	12.1	-8.7
CCN(CC)c1ccc(C=Nc2ccc(N(C)C)cc2)c(O)c1	8.6	/	33.9*	18.6	3.2	12.7*	-44.7	3.6
CCCCC[C@@H](C)N1C[C@H](COCc2ccccc2)Oc2cc(N3CC[C@H](N(C)C)C3)ccc2S1(=O)=O	/	-8.1	15.9*	-9.6	/	0.3	-1.7	-2.4
COc1cccc(-n2c(SCc3cc(=O)oc4cc(O)c(O)cc34)nc3ccccc3c2=O)c1	32.1	15.5	27.1*	-11.0	-1.8	13.9*	-49.8	72.3*
COc1cc(OC)c(C(=O)OCC(=O)Nc2c(C)n(C)n(-c3ccccc3)c2=O)cc1OC	0.1	-0.6	-0.7	8.2	5.4	/	/	/

Screening results deposited in PubChem BioAssay by several laboratories.
